Shown are actives, neighbours in structure and some others; about 1.9% of the full set was active somewhere.
IMP-1 inh-1 = IMP-1 metallo-beta-lactamase inhibitors, primary screen, biochemical, epi-absorbance readout, Pseudomonas aeruginosa enzyme; metallo-beta-lactamase IMP-1 (Pseudomonas aeruginosa); purified IMP-1, nitrocefin hydrolysis, epi-absorbance fluorescence; inhibition, % at 5.6 µM; 290,000 tested, 0.45% active;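 active = inhibition above the mean plus 3 SD of all compounds in the same screening run, cut at about 4.5% in these data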
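system = purified recombinant IMP-1 beta-lactamase | amount = 0.2 nM IMP-1, as dispensed | medium = HEPES buffer pH 7.1 with ZnSO4 and Brij 35 | times = 25 °C, 15 min preincubation, 25 min reaction | detection = plate fluorescence quenching by hydrolysis product, ex 480/em 530 nm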
HCV NS3 hel inh = inhibitors of HCV NS3 helicase, primary screen, biochemical, Cy5 molecular beacon fluorescence | AID 1800, 2009 | NS3 helicase DNA unwinding | 290,000 tested, 0.56% active | inhibition, % at 10.9 µM | Hepatitis C virus NS3 helicase;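 active = inhibition above the mean of all tested compounds plus 3 SD, set per campaign, cut at about 35% in these data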
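Test system: hepatitis C virus NS3 helicase domain fragment enzyme. Also added: annealed dual-labelled DNA beacon duplex, ATP-started. Timing: 60 min unwinding reaction at 25 °C after ATP addition. Technique: Cy5 fluorescence. Measure: % inhibition of unwinding.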
VIM-2 inhibitor = VIM-2 metallo-beta-lactamase inhibitors, primary screen, biochemical, epi-absorbance readout, Pseudomonas aeruginosa enzyme | purified VIM-2, nitrocefin hydrolysis, epi-absorbance fluorescence | inhibition, % at 5.6 µM | 290,000 tested, 0.89% active;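 active = inhibition above the mean of all tested compounds plus 3 SD, cutoff set per screening run, cut at about 7.5% in these data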;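 also: red hydrolysis product quenches plate fluorescence so inhibitors raise well fluorescence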
DNA FID counter = compounds displacing fluorescent DNA intercalator, primary screen, artefact control for HCV NS3 helicase inhibitor project, biochemical, FID fluorescence; DNA fluorescent intercalator displacement; 290,000 tested, 0.17% active; inhibition, % at 7.9 µM; in the data active = inhibition above about 37%;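 also: higher means more ethidium bromide displaced from hairpin DNA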
IMP-1 inh-2 = IMP-1 metallo-beta-lactamase inhibitors, confirmation, selectivity assay for selective VIM-2 inhibitor project, biochemical, epi-absorbance readout, triplicate. shares compounds with VIM-2 inhibitor. purified IMP-1, nitrocefin hydrolysis, epi-absorbance fluorescence. inhibition, % at 5.6 µM. 1,300 tested, under 10 active. AID 1856, 2009; call rule not given here
VIM-2 FRET ctr = VIM-2 inhibitors in FRET format, confirmation, artefact control for selective VIM-2 inhibitor project, biochemical, epi-absorbance artifact exclusion; 1,300 tested, 23% active; purified VIM-2, CCF2 FRET substrate hydrolysis; shares compounds with VIM-2 inhibitor; inhibition, % at 5.6 µM; AID 1857, 2009;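 active = inhibition above the mean of all tested compounds plus 3 SD, cut at about 19% in these data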
TEM-1 inh = TEM-1 serine beta-lactamase inhibitors, counter-screen for VIM-2 inhibitor project, biochemical, epi-absorbance, HTS; shares compounds with VIM-2 inhibitor; Purified TEM-1, nitrocefin hydrolysis, epi-absorbance fluorescence; 1,300 tested, 3% active; inhibition, % at 5.6 µM;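 active = inhibition above that campaign's mean inhibition plus 3 SD, cut at about 0.46% in these data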
Target sequence (P62593 whole entry, looked up): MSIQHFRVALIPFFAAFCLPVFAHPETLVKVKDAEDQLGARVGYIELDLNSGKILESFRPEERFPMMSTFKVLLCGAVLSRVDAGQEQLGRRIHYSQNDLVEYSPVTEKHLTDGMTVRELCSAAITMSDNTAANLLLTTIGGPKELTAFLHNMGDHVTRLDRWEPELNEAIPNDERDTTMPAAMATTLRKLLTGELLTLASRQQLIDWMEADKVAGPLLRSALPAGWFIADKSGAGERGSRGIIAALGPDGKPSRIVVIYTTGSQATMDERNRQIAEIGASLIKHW
VIM-2 confirm 2 = VIM-2 metallo-beta-lactamase inhibitors, confirmation, biochemical, epi-absorbance, hits shared with IMP-1 screen; inhibition, % at 5.6 µM; 1,300 tested, 96% active; AID 2187, 2009; purified VIM-2, nitrocefin hydrolysis; shares compounds with VIM-2 inhibitor;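 active = inhibition of the VIM-2 beta-lactamase enzyme above about 11% from the earlier first-round screen, limit read from the data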
Each line names hits and unclear results; the compound was inactive in the other large screens (follow-up assays come after a bar, where shown).

CCCCc1nnc(NC(=O)COc2ccc3c(C)cc(=O)oc3c2)s1	none
Cc1nnc2c(N3CCN(CCO)CC3)nc3ccccc3n12	VIM-2 inhibitor 13 | IMP-1 inh-2 inactive | VIM-2 FRET ctr inactive | TEM-1 inh inactive | VIM-2 confirm 2 14
Cc1ccc(NC(=O)c2cccnc2C(=O)O)nc1	none
CN1C(=O)/C(=C2\SC(N3CCCCCC3)=NC2=O)c2ccccc21	VIM-2 inhibitor 13 | IMP-1 inh-2 inactive | VIM-2 FRET ctr inactive | TEM-1 inh inactive | VIM-2 confirm 2 26
CC12CCC(c3c(C(=O)O)nn(-c4ccccc4)c31)C2(C)C (configuration not stated)	VIM-2 inhibitor 14 | IMP-1 inh-2 inactive | VIM-2 FRET ctr 26 | TEM-1 inh inactive | VIM-2 confirm 2 18
C/C(=N/NC(=O)c1cccs1)c1cccs1	none
COc1ccc(NCC(=O)N/N=C/C2CCCCC2)cc1	none
CCN1CCc2c(sc(NC(=O)c3ccc(S(=O)(=O)N4CCOCC4)cc3)c2C(=O)OC)C1	VIM-2 inhibitor 64 | IMP-1 inh-2 inactive | VIM-2 FRET ctr inactive | TEM-1 inh inactive | VIM-2 confirm 2 77
COc1cccc(/C=C2\SC(=S)N(CCC(=O)Nc3ccc(O)cc3)C2=O)c1	none
COc1c(OC)c(O)c2c(=O)cc(-c3c(O)cccc3O)oc2c1OC	none
[O-]c1n[n+](-c2ccc(Cl)cc2)cc2ccccc12	VIM-2 inhibitor 19 | IMP-1 inh-2 inactive | VIM-2 FRET ctr inactive | TEM-1 inh inactive | VIM-2 confirm 2 inactive
O=C(/C=C/c1cccc2ccccc12)N1CCOCC1	none
CN1CCc2c(sc(NC(=O)c3ccc4ccccc4c3)c2C(N)=O)C1	none
Cc1cccc(C(=O)NC(=S)Nc2ccc(S(=O)(=O)N3CCCCC3)cc2)c1	none
COc1ccccc1-n1c(-c2ccco2)n[nH]c1=S	VIM-2 inhibitor 22 | IMP-1 inh-2 inactive | VIM-2 FRET ctr 44 | TEM-1 inh inactive | VIM-2 confirm 2 28
O=C(CCn1cnc2ccccc21)N=Nc1c(O)[nH]c2ccccc12	VIM-2 inhibitor 36 | IMP-1 inh-2 inactive | VIM-2 FRET ctr inactive | TEM-1 inh inactive | VIM-2 confirm 2 53
Cn1nc(C(C)(C)C)cc1C(=O)Sc1cccc(Br)c1	none
Cc1c(OCC(=O)NCC(O)c2ccccc2)ccc2c(-c3ccccc3)cc(=O)oc12 (configuration not stated)	VIM-2 inhibitor 13 | IMP-1 inh-2 inactive | VIM-2 FRET ctr inactive | TEM-1 inh inactive | VIM-2 confirm 2 26
CCCc1[nH][nH]c(=O)c1C(c1ccc(Cl)cc1)C(C#N)C#N (configuration not stated)	VIM-2 inhibitor 12 | IMP-1 inh-2 inactive | VIM-2 FRET ctr inactive | TEM-1 inh inactive | VIM-2 confirm 2 inactive
CCN(CC)CCOc1ncnc2c1oc1ccccc12	VIM-2 inhibitor 15 | IMP-1 inh-2 inactive | VIM-2 FRET ctr inactive | TEM-1 inh inactive | VIM-2 confirm 2 14
COc1ccc(NC(=O)CSc2ccc(-c3cccnc3)nn2)c(OC)c1	none
COc1ccc(N2C(=O)C3CCCCC3C2=O)cc1NC(=O)c1ccccc1 (configuration not stated)	none
Cc1c(N2C(=O)/C(=C/c3cccc4ccccc34)SC2=S)c(=O)n(-c2ccccc2)n1C	VIM-2 inhibitor 50 | IMP-1 inh-2 inactive | VIM-2 FRET ctr inactive | TEM-1 inh inactive | VIM-2 confirm 2 12

Screens: PubChem, The Scripps Research Institute Molecular Screening Center
